Positions count from the first letter of the chain named.
How the values were obtained:
Settings in all cases: stereoisomer not certain
O10A2 H43R H207R K258T = test system: T1, O10A2 H43R H207R K258T
T1 sequence (whole entry): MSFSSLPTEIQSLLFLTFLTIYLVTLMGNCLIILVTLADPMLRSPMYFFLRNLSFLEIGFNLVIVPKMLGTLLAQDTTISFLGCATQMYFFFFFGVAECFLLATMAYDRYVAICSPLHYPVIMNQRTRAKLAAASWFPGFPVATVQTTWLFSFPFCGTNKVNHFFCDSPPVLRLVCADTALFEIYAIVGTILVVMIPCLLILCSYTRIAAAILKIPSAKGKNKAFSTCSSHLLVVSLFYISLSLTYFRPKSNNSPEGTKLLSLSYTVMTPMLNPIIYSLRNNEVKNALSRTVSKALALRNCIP
Procedure, shortened: (§1)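 Each receptor–molecule pair is labelled responsive or non-responsive (inactive) according to whether the original authors judged the measured signal statistically different from baseline. The data were taken from the main text and supplementary material of published papers and checked for typos and inconsistencies. Assay methods differed by source, with transient luciferase assays in mammalian cell lines being common.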

O10A3 C8G = test system: T2, O10A3 C8G
T2 sequence (whole entry): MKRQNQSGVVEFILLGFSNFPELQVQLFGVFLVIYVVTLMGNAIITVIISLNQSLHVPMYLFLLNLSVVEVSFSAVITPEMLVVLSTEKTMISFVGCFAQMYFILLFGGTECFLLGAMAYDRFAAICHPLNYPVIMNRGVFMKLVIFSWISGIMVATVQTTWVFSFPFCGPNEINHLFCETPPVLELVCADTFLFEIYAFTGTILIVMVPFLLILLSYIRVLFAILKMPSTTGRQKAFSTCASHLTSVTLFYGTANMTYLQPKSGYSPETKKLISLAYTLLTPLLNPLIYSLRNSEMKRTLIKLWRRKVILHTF
Procedure, shortened: as §1

O10A6 = test system: T3, O10A6
T3 sequence (whole entry): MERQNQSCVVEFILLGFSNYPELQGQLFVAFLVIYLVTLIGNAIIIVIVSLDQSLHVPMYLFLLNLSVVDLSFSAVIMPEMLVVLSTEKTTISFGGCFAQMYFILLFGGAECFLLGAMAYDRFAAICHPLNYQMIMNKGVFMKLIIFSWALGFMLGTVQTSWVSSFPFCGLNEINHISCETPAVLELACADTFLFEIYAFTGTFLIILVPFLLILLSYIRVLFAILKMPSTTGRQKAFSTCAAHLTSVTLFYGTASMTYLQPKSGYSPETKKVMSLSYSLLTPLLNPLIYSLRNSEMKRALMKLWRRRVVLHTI
Procedure, shortened: as §1

O10AD G65C = test system: T4, O10AD G65C
T4 sequence (whole entry): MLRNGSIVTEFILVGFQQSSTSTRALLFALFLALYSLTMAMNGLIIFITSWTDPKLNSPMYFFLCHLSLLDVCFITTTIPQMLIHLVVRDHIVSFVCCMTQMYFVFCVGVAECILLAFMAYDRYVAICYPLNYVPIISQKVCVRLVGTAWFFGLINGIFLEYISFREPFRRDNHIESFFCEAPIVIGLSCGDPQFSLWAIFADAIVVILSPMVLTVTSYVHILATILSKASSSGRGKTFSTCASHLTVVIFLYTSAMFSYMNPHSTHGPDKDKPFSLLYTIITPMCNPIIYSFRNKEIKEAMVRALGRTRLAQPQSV
Procedure, shortened: as §1

O10D3 V134A R197K = test system: T5, O10D3 V134A R197K
T5 sequence (whole entry): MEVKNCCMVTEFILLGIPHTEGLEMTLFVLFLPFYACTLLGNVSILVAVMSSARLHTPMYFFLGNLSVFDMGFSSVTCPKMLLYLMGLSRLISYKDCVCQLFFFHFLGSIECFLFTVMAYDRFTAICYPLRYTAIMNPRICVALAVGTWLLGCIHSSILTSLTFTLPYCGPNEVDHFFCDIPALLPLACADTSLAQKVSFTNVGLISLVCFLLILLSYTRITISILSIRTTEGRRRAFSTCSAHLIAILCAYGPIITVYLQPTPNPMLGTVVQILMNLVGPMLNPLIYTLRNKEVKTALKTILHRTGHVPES
Procedure, shortened: as §1

O10G4 L24P V195E = test system: T6, O10G4 L24P V195E
T6 sequence (whole entry): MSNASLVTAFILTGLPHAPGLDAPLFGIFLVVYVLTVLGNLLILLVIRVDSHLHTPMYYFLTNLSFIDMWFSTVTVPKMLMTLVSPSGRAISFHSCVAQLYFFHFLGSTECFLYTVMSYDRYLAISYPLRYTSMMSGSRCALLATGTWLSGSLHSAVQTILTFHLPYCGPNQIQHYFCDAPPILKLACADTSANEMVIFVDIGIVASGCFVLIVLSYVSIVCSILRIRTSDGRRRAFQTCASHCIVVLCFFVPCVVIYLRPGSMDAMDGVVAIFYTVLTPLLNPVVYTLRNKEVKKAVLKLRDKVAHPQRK
Procedure, shortened: as §1

O10G7 A18V P19Q G20A = test system: T7, O10G7 A18V P19Q G20A
T7 sequence (whole entry): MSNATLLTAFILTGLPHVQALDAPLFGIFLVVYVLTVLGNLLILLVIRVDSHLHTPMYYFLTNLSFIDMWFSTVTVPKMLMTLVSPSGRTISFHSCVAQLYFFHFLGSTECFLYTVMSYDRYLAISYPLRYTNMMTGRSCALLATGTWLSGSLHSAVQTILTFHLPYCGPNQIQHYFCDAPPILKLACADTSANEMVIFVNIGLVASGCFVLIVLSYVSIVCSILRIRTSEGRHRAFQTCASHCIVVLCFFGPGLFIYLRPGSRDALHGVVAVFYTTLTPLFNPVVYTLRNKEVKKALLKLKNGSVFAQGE
Procedure, shortened: as §1

O10G7 I28V = test system: T8, O10G7 I28V
T8 sequence (whole entry): T7 sequence (whole entry) with V18A, Q19P, A20G, I28V
Procedure, shortened: as §1

O10H2 = test system: T9, O10H2
T9 sequence (whole entry): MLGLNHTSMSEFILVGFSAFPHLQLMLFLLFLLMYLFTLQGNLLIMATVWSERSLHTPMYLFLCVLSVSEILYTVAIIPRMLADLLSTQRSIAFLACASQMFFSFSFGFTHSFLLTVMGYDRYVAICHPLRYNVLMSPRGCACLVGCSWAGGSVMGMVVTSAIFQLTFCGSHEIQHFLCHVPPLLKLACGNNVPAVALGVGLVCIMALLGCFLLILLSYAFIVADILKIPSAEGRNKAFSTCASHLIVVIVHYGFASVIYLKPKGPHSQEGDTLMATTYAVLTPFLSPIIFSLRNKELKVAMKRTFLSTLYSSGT
Procedure, shortened: as §1

O10H3 R54H = test system: T10, O10H3 R54H
T10 sequence (whole entry): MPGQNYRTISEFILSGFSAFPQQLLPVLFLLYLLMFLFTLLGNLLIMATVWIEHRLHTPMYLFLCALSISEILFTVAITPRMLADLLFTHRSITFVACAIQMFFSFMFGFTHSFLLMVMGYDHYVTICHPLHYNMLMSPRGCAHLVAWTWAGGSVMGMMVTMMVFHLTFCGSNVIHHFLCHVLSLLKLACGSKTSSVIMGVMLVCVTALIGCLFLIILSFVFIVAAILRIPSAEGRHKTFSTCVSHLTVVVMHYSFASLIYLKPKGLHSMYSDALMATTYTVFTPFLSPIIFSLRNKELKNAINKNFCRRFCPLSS
Procedure, shortened: as §1

O10H4 I50V = test system: T11, O10H4 I50V
T11 sequence (whole entry): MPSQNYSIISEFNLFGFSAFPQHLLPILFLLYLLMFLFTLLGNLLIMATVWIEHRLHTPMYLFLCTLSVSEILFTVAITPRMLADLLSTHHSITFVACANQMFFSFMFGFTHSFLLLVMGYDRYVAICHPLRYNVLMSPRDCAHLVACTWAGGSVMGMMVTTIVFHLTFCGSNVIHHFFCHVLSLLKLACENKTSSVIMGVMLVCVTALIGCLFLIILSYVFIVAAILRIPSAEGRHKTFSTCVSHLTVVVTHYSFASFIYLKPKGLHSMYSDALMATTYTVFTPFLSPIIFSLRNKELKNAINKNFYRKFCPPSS
Procedure, shortened: as §1

O10H5 S268Y = test system: T12, O10H5 S268Y
T12 sequence (whole entry): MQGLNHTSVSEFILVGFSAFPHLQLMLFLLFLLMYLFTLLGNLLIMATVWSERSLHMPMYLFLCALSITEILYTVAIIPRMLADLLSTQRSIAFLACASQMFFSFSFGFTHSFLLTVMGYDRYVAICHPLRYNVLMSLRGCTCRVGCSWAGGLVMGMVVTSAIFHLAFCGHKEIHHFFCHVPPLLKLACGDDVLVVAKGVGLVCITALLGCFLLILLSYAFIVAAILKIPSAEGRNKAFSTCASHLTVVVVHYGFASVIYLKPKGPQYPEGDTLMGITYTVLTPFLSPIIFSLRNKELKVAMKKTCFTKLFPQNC
Procedure, shortened: as §1

O10J1 M62I I103M = test system: T13, O10J1 M62I I103M
T13 sequence (whole entry): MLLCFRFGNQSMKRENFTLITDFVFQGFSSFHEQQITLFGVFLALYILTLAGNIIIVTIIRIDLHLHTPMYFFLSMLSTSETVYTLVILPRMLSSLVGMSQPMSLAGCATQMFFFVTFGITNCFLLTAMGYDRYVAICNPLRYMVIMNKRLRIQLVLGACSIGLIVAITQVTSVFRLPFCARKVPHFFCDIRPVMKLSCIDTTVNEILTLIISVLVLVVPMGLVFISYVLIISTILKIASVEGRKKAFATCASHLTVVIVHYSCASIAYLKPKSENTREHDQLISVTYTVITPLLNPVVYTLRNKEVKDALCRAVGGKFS
Procedure, shortened: as §1

O10J1 M62I = test system: T14, O10J1 M62I
T14 sequence (whole entry): T13 sequence (whole entry) with M103I
Procedure, shortened: as §1

O10J3 Q235R E319G = test system: T15, O10J3 Q235R E319G
T15 sequence (whole entry): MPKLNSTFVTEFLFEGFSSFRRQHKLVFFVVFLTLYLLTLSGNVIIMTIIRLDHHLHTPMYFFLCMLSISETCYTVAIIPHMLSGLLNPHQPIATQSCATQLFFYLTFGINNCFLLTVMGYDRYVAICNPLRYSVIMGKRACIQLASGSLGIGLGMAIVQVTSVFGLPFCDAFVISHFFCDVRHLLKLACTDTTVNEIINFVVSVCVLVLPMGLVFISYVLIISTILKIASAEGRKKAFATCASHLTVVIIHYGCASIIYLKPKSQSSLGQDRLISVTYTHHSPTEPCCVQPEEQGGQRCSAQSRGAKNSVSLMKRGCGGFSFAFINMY
Procedure, shortened: as §1

O10P1 R195K = test system: T16, O10P1 R195K
T16 sequence (whole entry): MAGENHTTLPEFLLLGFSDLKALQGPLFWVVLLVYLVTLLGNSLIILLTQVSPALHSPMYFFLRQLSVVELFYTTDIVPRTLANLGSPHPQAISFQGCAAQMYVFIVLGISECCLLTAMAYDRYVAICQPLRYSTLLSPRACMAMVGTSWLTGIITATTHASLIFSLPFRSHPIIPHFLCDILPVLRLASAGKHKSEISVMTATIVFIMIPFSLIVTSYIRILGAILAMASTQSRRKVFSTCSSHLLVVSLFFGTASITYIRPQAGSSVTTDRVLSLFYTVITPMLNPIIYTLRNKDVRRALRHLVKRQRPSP
Procedure, shortened: as §1

O10Q1 E12D = test system: T17, O10Q1 E12D
T17 sequence (whole entry): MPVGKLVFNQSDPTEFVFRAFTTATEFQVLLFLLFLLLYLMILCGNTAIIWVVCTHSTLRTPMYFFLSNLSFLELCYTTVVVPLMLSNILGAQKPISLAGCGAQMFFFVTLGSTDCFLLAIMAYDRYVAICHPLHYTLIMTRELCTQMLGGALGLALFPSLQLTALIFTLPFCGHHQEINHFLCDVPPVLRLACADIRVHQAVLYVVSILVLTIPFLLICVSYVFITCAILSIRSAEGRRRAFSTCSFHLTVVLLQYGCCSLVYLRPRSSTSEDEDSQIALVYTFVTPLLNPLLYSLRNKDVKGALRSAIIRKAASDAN
Procedure, shortened: as §1

O10Q1 Q10R E12D = test system: T18, O10Q1 Q10R E12D
T18 sequence (whole entry): T17 sequence (whole entry) with Q10R
Procedure, shortened: as §1

Measured: odorant receptor agonist call;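 further: active if original authors judged signal statistically different from baseline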

CC1=C(O)C(=O)C(C)O1 (configuration not stated)
inactive: all assays above

CC1=NC(C)C(C)S1 (configuration not stated)
inactive: all assays above

CCC1OC(C)=C(O)C1=O (configuration not stated)
inactive: all assays above

Cc1cnc(C)c(C)n1
inactive: all assays above
